Measured values taken from PMC3112262 (The Journal of surgical research, 2011).
Ends that are not written are not given here.

What was measured:
[1] = system: human pleural mesothelial cells (CRL-9444); experiment: IL-6 ELISA, cytokine-stimulated mesothelial cells; type: cell-based; conditions: for cytokine-induced IL-6 expression, time and dose dependence: 0.1, 1, or 10 ng/mL cytokine, 2, 6, 12, 24 h, triplicate
Outline: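 Human pleural mesothelial cells were grown in supplemented Medium199 with 10% FBS and held 24 h in serum-free medium before cytokine (IL-1β or TNF-α) and/or test compound treatment. Media IL-6 was measured by sandwich ELISA at room temperature with 300 rpm shaking and ABTS substrate. Absorbance was read at 405 nm minus 650 nm every 5 min for 50 min. Samples were run in triplicate and normalised to cell number by Hoechst 33342 DNA stain.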

kinase = conditions: cited from earlier work
[2] = effect of the CPP sequence; ref [37]; cited from earlier work
[3] = system: HSPB1 in human keloid fibroblasts; conditions: ref [36]; cited from earlier work
[4] = system: hnRNPA0 in mesothelial cells; experiment: Western blot, hnRNPA0 phosphorylation; type: cell-based, human; conditions: 1 ng/ml IL-1β
Outline: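 Human pleural mesothelial cell line grown to confluence, serum-starved 24 h, then given 1 ng/ml IL-1β with or without test compound (1000 or 3000 µM), added together, for 6 and 12 h. Lysed in urea/phosphatase-inhibitor buffer. 20 µg protein run on 12% gels, probed for phospho-hnRNPA0 (Ser84) and β-actin, detected by infrared imaging. Band intensity normalized to β-actin.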

MK2 = conditions: ref [35]; cited from earlier work
rat colon anastomosis [5] = experiment: Anastomotic healing: hydroxyproline assay; type: in vivo; conditions: single treatment at surgery, both time points (4 and 10 days)
[6] = rat
mesothelial cells = conditions: ref [37]; cited from earlier work
[7] = target: human recombinant MK2 (h) (Homo sapiens, UniProt P49137); experiment: Radiometric MK2 kinase inhibition; type: biochemical
rat colon anastomosis [8] = conditions: in vivo

Sequence of human recombinant MK2 (h) (P49137 whole entry): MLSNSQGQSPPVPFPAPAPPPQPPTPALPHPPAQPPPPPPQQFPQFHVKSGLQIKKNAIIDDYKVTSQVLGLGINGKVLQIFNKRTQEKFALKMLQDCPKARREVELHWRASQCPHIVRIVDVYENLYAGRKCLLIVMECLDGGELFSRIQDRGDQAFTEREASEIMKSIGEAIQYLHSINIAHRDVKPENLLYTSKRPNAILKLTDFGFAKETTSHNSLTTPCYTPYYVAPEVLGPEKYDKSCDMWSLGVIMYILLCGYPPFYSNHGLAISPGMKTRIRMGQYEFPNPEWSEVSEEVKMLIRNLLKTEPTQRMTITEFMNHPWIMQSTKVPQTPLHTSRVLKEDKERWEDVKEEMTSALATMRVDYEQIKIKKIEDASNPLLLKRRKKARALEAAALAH

Substance: TNF-α
- IL-6 expression, 0.1 ng/mL ([1]; 0.1 ng/mL TNF-α): rarely produced significant increases in IL-6
- IL-6 expression, 1 ng/mL ([1]; 1 ng/mL TNF-α, versus untreated control): did not always significantly upregulate IL-6 expression above the untreated control
- cytokine-induced IL-6 expression, time and dose dependence [1]: increased IL-6 expression in a time- and dose-dependent manner
- IL-6 induction potency relative to IL-1β ([1]; excluding 24-hour time point for the highest TNF-α dose): less potent inducer of IL-6 expression than IL-1β

Substance: WLRRIKAWLRRIKALNRQLGVAA
- kinase specificity (kinase; effect of the CPP sequence, ref [37]): dramatically decreased the kinase specificity of the peptide
- toxicity [2]: increased its associated toxicity
- HSPB1 phosphorylation [3]: inhibited HSPB1 phosphorylation in human keloid fibroblasts

Substance: YARAAARQARA
- peptide specificity conferred by the CPP (kinase; ref [38]): maximizes peptide specificity

Substance: IL-1β: interleukin-1β (Peprotech), stimulating cytokine
- upregulation of phosphorylated hnRNPA0 ([4]; 6 h, compared to controls, normalized to β-actin): 2 fold
- phosphorylation of hnRNPA0 at 12 hours ([4]; 12 h): no longer upregulates the phosphorylation of hnRNPA0
- IL-6 expression after six hours, all three concentrations ([1]; 0.1, 1, 10 ng/mL IL-1β, 6 h): significantly increased IL-6 expression after six hours (p<0.05)
- cytokine-induced IL-6 expression, time and dose dependence [1]: increased IL-6 expression in a time- and dose-dependent manner
- IL-6 expression at 24 hours, two higher concentrations ([1]; 1 and 10 ng/mL IL-1β, 24 h): induced similar levels of IL-6 expression

Substance: KKKALNRQLGVAA [Hayess and Benndorf peptide]
- MK2 activity in vitro (MK2): does inhibit MK2 activity in vitro

Substance: YARAAARQARAKALARQLGVAA-NH2 [MMI-0100]
- intestinal hydroxyproline content in words (rat colon anastomosis [5]): did not significantly affect rat weight gain, anastomosis bursting pressure or intestinal hydroxyproline (OHP) content at either time point
- in vivo side effects [6]: no obvious in vivo side effects
- animals lost from the treatment group ([6]; in vivo): One animal was lost
- complications of anastomosis ([6]; in vivo): did not cause any of these complications
- highest concentration used versus toxic dose for mesothelial cells (mesothelial cells): well below the toxic dose for mesothelial cells
- IC50 [7]: 22 µM
- anastomosis bursting pressure in words (rat colon anastomosis [8]): did not significantly affect rat weight gain, anastomosis bursting pressure
